Measured values taken from ChEMBL document CHEMBL5356984 (RSC Med Chem, 2023).

Assays:
MCF7 [1] = experiment: Antiproliferative activity against human MCF7 cells assessed as inhibition of cell viability at 20 uM measured after 48 hrs by MTT assay relative to control; assay type: functional
MCF7 [2] = experiment: Antiproliferative activity against human MCF7 cells assessed as inhibition of cell viability measured after 48 hrs by MTT assay; assay type: functional, cell-based; settings: MCF7, 48 h
Procedure, shortened: (§1)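 MTT cell viability read-out; IC50 obtained by non-linear regression of concentration–response data; values are mean ± SD of three independent experiments.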

HCC1806 = experiment: Antiproliferative activity against human HCC1806 cells assessed as inhibition of cell viability measured after 48 hrs by MTT assay; assay type: functional, cell-based; settings: HCC1806, 48 h; procedure, shortened: as §1
MDA-MB-231 = experiment: Antiproliferative activity against human MDA-MB-231 cells assessed as inhibition of cell viability measured after 48 hrs by MTT assay; assay type: functional, cell-based; settings: MDA-MB-231, 48 h; procedure, shortened: as §1
MDA-MB-468 = experiment: Antiproliferative activity against human MDA-MB-468 cells assessed as inhibition of cell viability measured after 48 hrs by MTT assay; assay type: functional, cell-based; settings: MDA-MB-468, 48 h; procedure, shortened: as §1
[3] = Thermal stability of compound in boiling toluene at 120 degreeC assessed as time taken for compound decomposition at 1 mg/ml by HPLC analysis; assay type: physicochemical; settings: read-out: T50
HEK-293T = experiment: Cytotoxicity against HEK293T cells assessed as cell growth inhibition measured after 48 hrs by MTT assay; assay type: functional, cell-based; settings: Homo sapiens; procedure, shortened: as §1
SK-BR-3 = experiment: Antiproliferative activity against human SK-BR-3 cells assessed as inhibition of cell viability measured after 48 hrs by MTT assay; assay type: functional, cell-based; settings: SK-BR-3, 48 h; procedure, shortened: as §1
BT-474 = experiment: Antiproliferative activity against human BT-474 cells assessed as inhibition of cell viability measured after 48 hrs by MTT assay; assay type: functional, cell-based; settings: BT-474, 48 h; procedure, shortened: as §1

Structure (SMILES)	inhibition at 20 µM (MCF7 [1]) [%]	IC50 (MCF7 [2]) [µM]	IC50 (HCC1806) [µM]	IC50 (MDA-MB-231) [µM]	IC50 (MDA-MB-468) [µM]	half-life at 1 mg/ml [3] [min]	IC50 (HEK-293T) [µM]	IC50 (SK-BR-3) [µM]	IC50 (BT-474) [µM]
COc1cc(/C=C/C(=O)/C=C/N2CCN(C)CC2)cc(OC)c1	> 50	14.2	14.8	9.13	> 20	–	–	–	–
CC(C)=CCC[C@]1(C)/C=C/[C@@H](OC(=O)C=C(C)C)[C@](C)(O)/C=C/C(=O)/C(CN2CCN(C)CC2)=C\C1	–	–	–	–	–	< 5	–	–	–
CN1CCN(/C=C/C(=O)/C=C/c2cccc3c2OCO3)CC1	> 50	12.9	13.2	8.14	> 20	–	–	–	–
COc1cc(/C=C/C(=O)/C=C/N(C)CCN(C)C)cc(OC)c1	> 50	16.7	14.7	12.9	> 20	–	–	–	–
COC1=C2C[C@@H](C)C[C@H](OC)[C@H](O)[C@@H](C)/C=C(\C)[C@H](OC(N)=O)[C@@H](OC)/C=C\C=C(/C)C(=O)NC(=CC1=O)C2=O [GELDANAMYCIN]	–	0.13	0.12	0.15	0.033	–	0.53	0.033	0.027
CO[C@@H]1[C@@H](OC(N)=O)[C@@H](O)[C@H](Oc2ccc3c(O)c(NC(=O)c4ccc(O)c(CC=C(C)C)c4)c(=O)oc3c2C)OC1(C)C [NOVOBIOCIN]	–	–	–	–	–	–	> 100	–	–
